ChEMBL document CHEMBL1800058, “Lathyrane diterpenoids from the roots of Euphorbia micractina and their biological activities” (J Nat Prod, 2011)
pIC50: −log10 of the molar value. Active and inactive are the calls of the source. The rule behind the calls is not given here.

Columns and labels:
[1] = test system: Human immunodeficiency virus 1; assay: Antiviral activity against HIV1 harboring vesicular stomatitis virus glycoprotein infected in human 293T cells assessed as inhibition of viral replication at 10 uM after 48 hrs by luciferase activity based luminometer analysis; format: functional, organism-based
Aorta = assay: Vasorelaxant activity in Sprague-Dawley rat […] thoracic aorta assessed as inhibition of phenylephrine-induced vasoconstriction at 10^-6 M relative to control; format: functional; parameters: scale not given: the % may be the effect or the level left
Procedure, shortened: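 Read-out was percent relaxation of phenylephrine-precontracted vessels. Verapamil served as the positive control at the same test concentration.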

[2] = target: T1, Tyrosine-protein phosphatase non-receptor type 1 (Homo sapiens) (UniProt P18031); assay: Inhibition of human recombinant GST-tagged PTP1B assessed as conversion of para-nitrophenyl phosphate to para-nitrophenol at 10^-6 M after 10 mins by microplate spectrophotometer analysis
T1 sequence (whole entry): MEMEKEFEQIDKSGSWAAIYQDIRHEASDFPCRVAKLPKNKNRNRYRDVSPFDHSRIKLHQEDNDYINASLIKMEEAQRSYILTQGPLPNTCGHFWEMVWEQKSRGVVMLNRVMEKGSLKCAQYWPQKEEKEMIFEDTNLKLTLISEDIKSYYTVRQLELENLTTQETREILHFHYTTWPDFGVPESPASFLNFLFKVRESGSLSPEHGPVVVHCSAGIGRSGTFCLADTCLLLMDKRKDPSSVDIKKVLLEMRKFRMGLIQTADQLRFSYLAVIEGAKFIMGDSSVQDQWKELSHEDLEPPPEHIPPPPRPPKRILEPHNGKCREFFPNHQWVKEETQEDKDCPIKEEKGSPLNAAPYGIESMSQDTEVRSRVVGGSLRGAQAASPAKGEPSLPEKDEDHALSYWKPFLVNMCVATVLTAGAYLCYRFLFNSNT

Liver microsomes = assay: Antioxidant activity against Fe2+-cystine-induced lipid peroxidation in rat liver microsomes at 10^-6 M after 15 mins by thiobarbituric acid method; format: functional; details: Microsome
Bel-7402 = assay: Cytotoxicity against human Bel7402 cells at 10^-6 M after 96 hrs by MTT assay; format: functional, cell-based
A549 = assay: Cytotoxicity against human A549 cells at 10^-6 M after 96 hrs by MTT assay; format: functional, cell-based
BGC-823 = assay: Cytotoxicity against human BGC823 cells at 10^-6 M after 96 hrs by MTT assay; format: functional, cell-based
MCF7 = assay: Cytotoxicity against human MCF7 cells at 10^-6 M after 96 hrs by MTT assay; format: functional, cell-based
KETR3 = assay: Cytotoxicity against human Ketr3 cells at 10^-6 M after 96 hrs by MTT assay; format: functional, cell-based
HCT-8 = assay: Cytotoxicity against human HCT8 cells at 10^-6 M after 96 hrs by MTT assay; format: functional, cell-based
[3] = test system: Human immunodeficiency virus 1; assay: Antiviral activity against HIV1 harboring vesicular stomatitis virus glycoprotein infected in human 293T cells assessed as inhibition of viral replication after 48 hrs by luciferase activity based luminometer analysis; format: functional, organism-based; details: Human immunodeficiency virus 1, HEK-293T

With `C/C1=C\[C@H]2[C@@H](O)[C@@H](C)C[C@]2(OC(=O)c2ccccc2)C(=O)/C(C)=C/[C@H]2[C@H](CC1)C2(C)C` the Activity [1] was “inactive”, the Activity (Aorta) was 42% and the inhibition [2] was “inactive”. For the same compound, the Activity (Liver microsomes) was “inactive”, the Activity (Bel-7402) was “inactive” and the Activity (A549) was “inactive”. The Activity (BGC-823) was “inactive”, the Activity (MCF7) was “inactive” and the Activity (KETR3) was “inactive”. The Activity (HCT-8) was “inactive”.
`C/C1=C\[C@H]2[C@H](CC[C@@]3(C)O[C@@H]3[C@H]3[C@@H](OC(=O)c4ccccc4)[C@@H](C)C[C@]3(OC(=O)c3ccccc3)C1=O)C2(C)C` was tested, and the Activity [1] was “inactive”, the Activity (Aorta) was under 30% and the inhibition [2] was “inactive”. The Activity (Liver microsomes) was “inactive”, the Activity (Bel-7402) was “inactive” and the Activity (A549) was “inactive”. For the same compound, the Activity (BGC-823) was “inactive”, the Activity (MCF7) was “inactive” and the Activity (KETR3) was “inactive”. For the same compound, the Activity (HCT-8) was “inactive”.
In the case of `CC(=O)O[C@@H]1[C@@H]2[C@H]3O[C@]3(C)CC[C@H]3[C@H](/C=C(\C)C(=O)[C@@]2(O)C[C@@H]1C)C3(C)C`, the Activity [1] was “inactive”, the Activity (Aorta) was under 30% and the inhibition [2] was “inactive”. The Activity (Liver microsomes) was “inactive”, the Activity (Bel-7402) was “inactive” and the Activity (A549) was “inactive”. The Activity (BGC-823) was “inactive”, the Activity (MCF7) was “inactive” and the Activity (KETR3) was “inactive”. The Activity (HCT-8) was “inactive”.
`CC(=O)O[C@H]1[C@@H](C)C[C@]2(OC(C)=O)C(=O)/C(C)=C/[C@H]3[C@H](CC/C(C)=C/[C@@H]12)C3(C)C` was tested, and the Activity [1] was “inactive”, the Activity (Aorta) was under 30% and the inhibition [2] was “inactive”. For the same compound, the Activity (Liver microsomes) was “inactive”, the Activity (Bel-7402) was “inactive” and the Activity (A549) was “inactive”. The Activity (BGC-823) was “inactive”, the Activity (MCF7) was “inactive” and the Activity (KETR3) was “inactive”. For the same compound, the Activity (HCT-8) was “inactive”.
In the case of `C/C1=C/C[C@H]2[C@@H](/C=C(\C)C(=O)[C@@]3(OC(=O)c4ccccc4)C[C@H](C)[C@H](O)[C@@H]3[C@@H]1O)C2(C)C`, the Activity [1] was “inactive” and the Activity (Aorta) was 53%.
`C/C1=C\[C@H]2[C@H](CC[C@@]3(C)O[C@@H]3[C@H]3[C@@H](OC(=O)c4ccccc4)[C@@H](C)C[C@]3(O)C1=O)C2(C)C` was tested, and the Activity [1] was “inactive”, the Activity (Aorta) was 48% and the inhibition [2] was “inactive”. The Activity (Liver microsomes) was “inactive”, the Activity (Bel-7402) was “inactive” and the Activity (A549) was “inactive”. The Activity (BGC-823) was “inactive”, the Activity (MCF7) was “inactive” and the Activity (KETR3) was “inactive”. The Activity (HCT-8) was “inactive”.
In the case of `C/C1=C\[C@H]2[C@H](CC[C@@]3(C)O[C@@H]3[C@H]3[C@@H](OC(=O)/C=C/c4ccccc4)[C@@H](C)C[C@]3(O)C1=O)C2(C)C`, the Activity [1] was “inactive”, the Activity (Aorta) was under 30% and the inhibition [2] was “inactive”. For the same compound, the Activity (Liver microsomes) was “inactive”, the Activity (Bel-7402) was “inactive” and the Activity (A549) was “inactive”. The Activity (BGC-823) was “inactive”, the Activity (MCF7) was “inactive” and the Activity (KETR3) was “inactive”. The Activity (HCT-8) was “inactive”.
With `C/C1=C/C[C@H]2[C@@H](/C=C(\C)C(=O)[C@@]3(O)C[C@H](C)[C@H](OC(=O)/C=C/c4ccccc4)[C@H]3[C@H]1O)C2(C)C` the Activity [1] was “inactive”, the Activity (Aorta) was under 30% and the inhibition [2] was “inactive”. The Activity (Liver microsomes) was “inactive”, the Activity (Bel-7402) was “inactive” and the Activity (A549) was “inactive”. For the same compound, the Activity (BGC-823) was “inactive”, the Activity (MCF7) was “inactive” and the Activity (KETR3) was “inactive”. The Activity (HCT-8) was “inactive”.
`C/C1=C\[C@H]2[C@@H](OC(=O)/C=C/c3ccccc3)[C@@H](C)C[C@]2(O)C(=O)/C(C)=C/[C@H]2[C@H](CC1)C2(C)C` was tested, and the Activity [1] was “inactive”, the Activity (Aorta) was under 30% and the inhibition [2] was “inactive”. For the same compound, the Activity (Liver microsomes) was “inactive”, the Activity (Bel-7402) was “inactive” and the Activity (A549) was “inactive”. For the same compound, the Activity (BGC-823) was “inactive”, the Activity (MCF7) was “inactive” and the Activity (KETR3) was “inactive”. For the same compound, the Activity (HCT-8) was “inactive”.
For `C/C1=C\[C@H]2[C@@H](O)[C@@H](C)C[C@]2(OC(=O)/C=C/c2ccccc2)C(=O)/C(C)=C/[C@H]2[C@H](CC1)C2(C)C`, the pIC50 [3] was 5.09, the Activity (Aorta) was under 30% and the inhibition [2] was “inactive”. For the same compound, the Activity (Liver microsomes) was “inactive”, the Activity (Bel-7402) was “inactive” and the Activity (A549) was “inactive”. The Activity (BGC-823) was “inactive”, the Activity (MCF7) was “inactive” and the Activity (KETR3) was “inactive”. The Activity (HCT-8) was “inactive”.
In the case of `CC(=O)O[C@]12C[C@H](C)[C@H](O)[C@@H]1[C@H]1O[C@]1(C)CC[C@H]1[C@H](/C=C(\C)C2=O)C1(C)C`, the Activity [1] was “inactive”, the Activity (Aorta) was under 30% and the inhibition [2] was “inactive”. The Activity (Liver microsomes) was “inactive”, the Activity (Bel-7402) was “inactive” and the Activity (A549) was “inactive”. The Activity (BGC-823) was “inactive”, the Activity (MCF7) was “inactive” and the Activity (KETR3) was “inactive”. For the same compound, the Activity (HCT-8) was “inactive”.
`CC(=O)O[C@H]1/C(C)=C\C[C@H]2[C@H](/C=C(\C)C(=O)[C@@]3(OC(=O)c4ccccc4)C[C@H](C)[C@H](O)[C@H]13)C2(C)C` was tested, and the Activity [1] was “inactive”, the Activity (Aorta) was 50% and the inhibition [2] was “inactive”. For the same compound, the Activity (Liver microsomes) was “inactive”, the Activity (Bel-7402) was “inactive” and the Activity (A549) was “inactive”. For the same compound, the Activity (BGC-823) was “inactive”, the Activity (MCF7) was “inactive” and the Activity (KETR3) was “inactive”. For the same compound, the Activity (HCT-8) was “inactive”.
For `CC(=O)O[C@@H]1[C@H]2[C@@H](O)/C(C)=C\C[C@H]3[C@H](/C=C(\C)C(=O)[C@@]2(OC(=O)c2ccccc2)C[C@@H]1C)C3(C)C`, the Activity [1] was “inactive”, the Activity (Aorta) was 48% and the inhibition [2] was “inactive”. For the same compound, the Activity (Liver microsomes) was “inactive”, the Activity (Bel-7402) was “inactive” and the Activity (A549) was “inactive”. For the same compound, the Activity (BGC-823) was “inactive”, the Activity (MCF7) was “inactive” and the Activity (KETR3) was “inactive”. For the same compound, the Activity (HCT-8) was “inactive”.
`C=C1CC[C@H]2[C@H](/C=C(\C)C(=O)[C@@]3(OC(=O)/C=C/c4ccccc4)C[C@H](C)[C@H](O)[C@@H]3[C@H]1O)C2(C)C` was tested, and the Activity [1] was “inactive”, the Activity (Aorta) was under 30% and the inhibition [2] was “inactive”. The Activity (Liver microsomes) was “inactive”, the Activity (Bel-7402) was “inactive” and the Activity (A549) was “inactive”. For the same compound, the Activity (BGC-823) was “inactive”, the Activity (MCF7) was “inactive” and the Activity (KETR3) was “inactive”. For the same compound, the Activity (HCT-8) was “inactive”.
With `COc1ccc(CCN(C)CCCC(C#N)(c2ccc(OC)c(OC)c2)C(C)C)cc1OC` (configuration not stated) [VERAPAMIL] the Activity (Aorta) was 44%.
`C/C1=C/C[C@H]2[C@H](/C=C(\C)C(=O)[C@@]3(OC(=O)/C=C/c4ccccc4)C[C@H](C)[C@@H]4OC(C)(C)O[C@@H]1[C@@H]43)C2(C)C` was tested, and the Activity (Aorta) was under 30%, the inhibition [2] was “inactive” and the Activity (Liver microsomes) was “inactive”. For the same compound, the Activity (Bel-7402) was “inactive”, the Activity (A549) was “inactive” and the Activity (BGC-823) was “inactive”. The Activity (MCF7) was “inactive”, the Activity (KETR3) was “inactive” and the Activity (HCT-8) was “inactive”.
For `CC(=O)O[C@@H]1[C@@H]2[C@H]3O[C@]3(C)CC[C@H]3[C@H](/C=C(\C)C(=O)[C@@]2(OC(=O)c2ccccc2)C[C@@H]1C)C3(C)C`, the Activity [1] was “inactive”, the Activity (Aorta) was 41% and the inhibition [2] was “inactive”. For the same compound, the Activity (Liver microsomes) was “inactive”, the Activity (Bel-7402) was “inactive” and the Activity (A549) was “inactive”. The Activity (BGC-823) was “inactive”, the Activity (MCF7) was “inactive” and the Activity (KETR3) was “inactive”. For the same compound, the Activity (HCT-8) was “inactive”.
For `CC(=O)O[C@@H]1[C@@H]2[C@H]3O[C@]3(C)CC[C@H]3[C@H](/C=C(\C)C(=O)[C@@]2(OC(C)=O)C[C@@H]1C)C3(C)C`, the Activity [1] was “inactive”, the Activity (Aorta) was under 30% and the inhibition [2] was “inactive”. For the same compound, the Activity (Liver microsomes) was “inactive”, the Activity (Bel-7402) was “inactive” and the Activity (A549) was “inactive”. For the same compound, the Activity (BGC-823) was “inactive”, the Activity (MCF7) was “inactive” and the Activity (KETR3) was “inactive”. The Activity (HCT-8) was “inactive”.
With `C/C1=C/C[C@H]2[C@H](/C=C(\C)C(=O)[C@@]3(O)C[C@H](C)[C@H](O)[C@@H]3[C@H]1OC(=O)/C=C/c1ccccc1)C2(C)C` the Activity [1] was “inactive”, the Activity (Aorta) was under 30% and the inhibition [2] was “inactive”. For the same compound, the Activity (Liver microsomes) was “inactive”, the Activity (Bel-7402) was “inactive” and the Activity (A549) was “inactive”. For the same compound, the Activity (BGC-823) was “inactive”, the Activity (MCF7) was “inactive” and the Activity (KETR3) was “inactive”. The Activity (HCT-8) was “inactive”.
